From PubChem BioAssay
SENP8 block-1: inhibitors of human SENP8 protease | Q96LD8 | purified SENP8, Z-RLRGG-aminoluciferin cleavage, luminescence | inhibition, % at 10 µM | 330,000 tested, 1.2% active | AID 2540; in the data active = inhibition above about 50%
SENP6 block: blocks the human protease SENP6; AID 2599; Q9GZR1; Recombinant SENP6 catalytic domain, aminoluciferin luminescence; inhibition, % at 10 µM; 330,000 tested, 1.8% active;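 active = inhibition above about 50% at the single tested dose, limit read from the data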;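 note: plate controls were DMSO wells with enzyme for no effect and DMSO wells lacking enzyme for full effect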
Target sequence (Q9GZR1 628-1112 limits assumed): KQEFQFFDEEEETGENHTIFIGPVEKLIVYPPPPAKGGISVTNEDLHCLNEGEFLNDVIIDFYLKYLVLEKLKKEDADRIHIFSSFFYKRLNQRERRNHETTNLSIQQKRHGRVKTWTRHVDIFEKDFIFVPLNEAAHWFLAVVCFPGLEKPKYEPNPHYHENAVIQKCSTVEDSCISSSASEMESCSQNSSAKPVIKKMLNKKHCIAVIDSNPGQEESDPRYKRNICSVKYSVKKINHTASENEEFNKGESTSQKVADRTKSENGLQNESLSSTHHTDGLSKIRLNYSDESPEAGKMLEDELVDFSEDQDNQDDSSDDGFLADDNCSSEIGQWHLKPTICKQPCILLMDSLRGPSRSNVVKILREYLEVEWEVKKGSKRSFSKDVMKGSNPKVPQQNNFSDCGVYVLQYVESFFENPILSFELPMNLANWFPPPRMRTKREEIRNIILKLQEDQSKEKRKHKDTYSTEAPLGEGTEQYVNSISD
SENP1 inh: inhibitors of human SENP1 SUMO protease catalytic domain; Q9P0U3; recombinant SENP1 catalytic domain, CyPet-SUMO1-YPet FRET cleavage; inhibition, % at 10 µM; 360,000 tested, 0.21% active; AID 624204;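 active = inhibition at least 30% at 10 µM, raw YFP signal under a set limit, fluorescence ratio 0.5 to 1.5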;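 note: 0% = enzyme with DMSO and 100% = no enzyme wells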
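Material – human SENP1 catalytic domain · Input – SENP1 enzyme, 20 pM final · Compound dosing – single concentration of 10 µM compound, 0.5% DMSO final · Timing – enzyme reaction for 50 min at room temperature, dark · Measured by – FRET fluorescence in CFP and YFP emission channels · Control set – no-enzyme wells low, DMSO-plus-enzyme wells high control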
SENP7 inh: blocks the human protease SENP7; inhibition, % at 5 µM; AID 434973; recombinant SENP7, Z-RLRGG-aminoluciferin luminescence, 40 min; Q9BQF6; 330,000 tested, 1.5% active;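 active = inhibition above about 50% at the single test dose, limit read from the data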;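 note: plate controls were DMSO with enzyme for no effect and no enzyme buffer wells for full effect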
SENP8 block-2: blocks human SENP8 cleavage of Nedd8 substrate; Q96LD8; recombinant SENP8, Nedd8 substrate fluorescence; inhibition, % at 20 µM; 360,000 tested, 0.64% active; AID 602440; in the data active = inhibition mostly above about 40%, no sharp cut-off; inactive = mostly below about 27%
SENP8 inh conf: confirmation of human SENP8 protease inhibitors; purified SENP8, Nedd8-AMC/pro-Nedd8 cleavage fluorescence, 30 min; shares compounds with SENP8 block-2; inhibition, % at 25 µM; 1,400 tested, 15% active; AID 624319; in the data active = inhibition mostly above about 39%, no sharp cut-off; inactive = mostly below about 34%
* hit, by the source's call; . = not tested or not shown. An excerpt weighted towards active compounds, which were near 2.5% of everything screened.

SMILES	SENP8 block-1	SENP6 block	SENP1 inh	SENP7 inh	SENP8 block-2	SENP8 inh conf
CCOC(=O)CC(=O)Nc1ccc(C)cc1	5.5	-0.2	0.0	2.8	40.1*	12.1
O=C1CCC(C(=O)O)N1 (centres undefined)	3.1	-16.2	1.6	-1.7	52.2*	16.6
C/C(=N\Nc1ccc(S(N)(=O)=O)cc1[N+](=O)[O-])c1ccco1	-8.4	-0.1	4.9	-3.7	47.6*	12.3
OCCNCc1cc(Br)ccc1OCc1ccc(Cl)cc1Cl	.	.	-49.9	.	41.6*	10.6
CCOP(=O)(OCC)/C(=N/OC(=O)c1ccc(Cl)cc1Cl)C(N)=O	2.3	-22.3	1.1	2.2	21.0	.
O=C(Cc1cccs1)N/N=C\c1ccc([N+](=O)[O-])s1	8.6	33.8	-7.4	13.1	29.2	.
COc1ccc(Cl)cc1N=Cc1c(O)cc(C)oc1=O	2.4	-16.8	-3.0	3.2	-43.0	.
CCN(CC)C(=O)CSc1n[nH]c(=S)n1N	3.5	2.6	2.9	8.3	44.3*	15.1
Cc1cc(C(=O)NCc2ccc(F)cc2)c2ccccc2n1	4.7	-29.6	-0.4	5.8	-50.2	.
CCNC(=O)NC(=O)C(C)OC(=O)CNS(=O)(=O)c1c(Cl)cc(Br)cc1Cl (centres undefined)	-7.0	-28.8	-0.8	-8.4	15.9	.
Cc1ccc(CNc2ncnc3ccc(-c4ccc(CO)o4)cc23)o1	.	.	-12.2	.	-329.7	.
O=C1CCC[C@H]2c3[nH]c4ccccc4c3CCN12	2.8	-10.1	-2.2	6.6	67.8*	5.6
Cc1[nH][nH]c(=O)c1C(c1c(C)[nH][nH]c1=O)c1cn(Cc2ccc(F)cc2)c2ccccc12	.	.	-2.1	.	76.8*	73.1*
Cc1cc(OC(=O)c2c(C)cc(OC(=O)c3c(C)cc(O)cc3O)cc2O)cc(O)c1C(=O)O	21.0	6.9	-8.4	-6.3	-11.8	.
COc1ccccc1N1CCN(C(=O)c2ccc3ncsc3c2)CC1	.	.	1.2	.	-2.4	.
Cc1ccc(C(=O)NN2C(=O)C3C4c5ccccc5C(c5ccccc54)C3C2=O)cc1 (centres undefined)	-4.2	7.3	-0.5	3.4	45.2*	16.6
Cc1cc(C)c2c(N)c(C(=O)N3CCc4ccccc4C3)sc2n1	1.3	-0.1	-12.8	5.3	-235.0	.
CSc1cccc(NC(=S)N(CCCN2CCCC2)Cc2cccs2)c1	0.7	-2.1	1.3	-4.7	45.7*	-3.8
COC(=O)c1ccc2nc(Nc3nc4ccc(F)cc4s3)sc2c1	.	.	-31.2	.	-443.1	.
COC(=O)c1sc(NC(=O)c2ccc([N+](=O)[O-])o2)c(C#N)c1C	-1.4	2.8	-2.2	11.1	42.1*	11.7
C=CCNC(=S)NN=C1CCC(c2ccccc2)CC1 (centres undefined)	15.4	10.0	1.5	-2.7	45.1*	18.0
CCCC(=O)OCCNc1cc(SCc2ccco2)c2nonc2c1[N+](=O)[O-]	25.9	32.1	-15.4	17.6	61.5*	5.8
COc1ccccc1NS(=O)(=O)c1ccc(O)cc1	-0.2	-1.9	0.1	13.5	20.5	.
CCS(=O)(=O)N1CCN(c2ccc([N+](=O)[O-])c(NC(C)c3ccccc3)c2)CC1 (centres undefined)	-0.1	-0.6	3.3	2.5	60.2*	0.5
Cc1ccc(NC(=O)c2cc(F)c(F)cc2Cl)nc1	-8.3	-13.6	2.5	4.2	3.9	.
SMILES	SENP8 block-1	SENP6 block	SENP1 inh	SENP7 inh	SENP8 block-2	SENP8 inh conf
COc1ccc(-c2csc(CCn3nc(C)cc3C)n2)cc1	-0.7	-1.1	-1.3	6.6	-11.5	.
CC1(OC(=O)C2CCCC2)C(=O)C=C2C=C3CCCCN3C=C2C1=O (centres undefined)	-11.1	5.9	-6.3	-2.0	57.1*	59.8*
O=C(O)c1c(N2CCCCC2)ccc([N+](=O)[O-])c1N1CCCCC1	-1.9	-4.1	1.2	7.4	40.3*	23.0
COc1ccc(CCN(C)c2ccc(S(=O)(=O)N3CCCC3)cc2[N+](=O)[O-])cc1OC	-8.1	5.2	2.4	-5.1	43.2*	10.1
Cc1cc(C(=O)Nc2ccncc2)c2ccccc2n1	1.1	-7.0	0.4	-6.4	4.4	.
O=C(Nc1nnc([C@@H]2C[C@H](O)[C@@H](CO)O2)s1)c1cccc(OC(F)(F)F)c1	.	.	0.5	.	-3.4	.
O=C(NC1CCCC1)C(c1cccs1)N(Cc1ccco1)C(=O)c1csnn1 (centres undefined)	5.5	-10.1	0.8	5.6	40.5*	4.3
CCc1ccc(NC(=O)CN2CCc3ccccc3C2)cc1	6.5	8.8	-3.0	5.9	69.8*	35.6
CCC(C(=O)NC(C)(C)C)n1c(C(c2ccccc2)c2ccccc2)nc2ccccc21 (centres undefined)	.	.	-2.6	.	11.3	.
Cc1noc(/C=C/c2nn(C)cc2Cl)c1[N+](=O)[O-]	-3.4	-12.6	1.7	-9.7	15.5	.
Cc1ccc(-n2c(=O)cc(N3CCCCCC3)[nH]c2=O)cc1	-6.0	-18.6	1.6	6.4	44.9*	13.7
Cc1ccc(C)c(Oc2cc(NN3CCCCC3)c([N+](=O)[O-])cc2[N+](=O)[O-])c1	0.3	-7.6	2.5	7.6	42.1*	17.9
O=C1NC[C@@H](CCCCN2C[C@H](Cc3ccc(O)cc3)N(CC3CCCCC3)C(=O)C2=O)N(Cc2ccccc2)C1=O	.	.	1.9	.	14.8	.
Cc1nc(C)c(C(=O)OCC(=O)Nc2ccccc2)s1	-2.7	-4.2	-2.5	5.2	3.5	.
CC(Sc1ccsc1[N+](=O)[O-])C(=O)NCCc1ccc(Cl)cc1 (centres undefined)	5.0	7.6	0.7	-1.5	41.9*	15.4
COc1ccc(-c2cc(C(=O)Nc3cccc(C(C)=O)c3)no2)cc1	-3.3	0.4	0.9	-7.1	14.1	.
COC(=O)c1ccccc1-c1ccc(C(c2c(C)[nH][nH]c2=O)c2c(C)[nH][nH]c2=O)o1	20.4	27.1	0.8	11.9	50.4*	42.0*
Cc1cnc(C(=O)N2CCCC(C(=O)c3ccc(C(C)(C)C)cc3)C2)cn1 (centres undefined)	-0.6	-13.2	-2.0	-3.4	2.8	.
COc1cc2c(cc1OC)C(COc1ccc(C(C)C)cc1)NCC2 (centres undefined)	-9.9	-6.9	-2.2	-12.3	-214.4	.
Clc1ccc(CSc2ccc(-c3ccco3)nn2)cc1	-3.5	2.5	1.6	-8.1	8.6	.
O=C(OCC(=O)N1CCCC1)c1cccs1	-3.0	-2.3	2.7	4.1	48.5*	18.5
COc1ccc(/C=C/C(=O)Nc2ccccc2C(=O)N2CCCC2)cc1	10.7	17.7	0.0	-2.8	-2.6	.
CC(C)[C@H](NC(=O)N1c2ccccc2NC(=O)[C@@H]1C(C)C)C(=O)N1CCC(C(=O)O)CC1	5.7	8.1	2.7	3.5	44.9*	-4.3
O=C(/C=C/c1ccc(Cl)c([N+](=O)[O-])c1)Nc1cccnc1	-10.7	-27.6	-0.2	-1.6	29.9	.
COc1ccc(N2CC(C(=O)N[C@@H](C)C(=O)N[C@H](CO)c3ccccc3)CC2=O)cc1 (some centres undefined)	0.6	-8.9	2.0	0.9	53.1*	13.1
